Measured values taken from ChEMBL document CHEMBL1152541, “Staurosporine tethered peptide ligands that target cAMP-dependent protein kinase (PKA): optimization and selectivity profiling” (Bioorg Med Chem, 2009).
Values belong to the compound of their own block, whether it stands above or below them. *1 amine or outer side, *2 acyl side, *3 side chain or, on linkers, in order; H or OH if unused. Where a SMILES comes first, the peptide text is derived from it. Bridges are numbered along the chain shown (N, C = ends). [ ]: non-standard residue; d: D form. The star is where a group is joined. Staurosporine = CO[C@@H]1[C@H](N(C)*)C[C@H]2O[C@]1(C)n1c3ccccc3c3c4c(c5c6ccccc6n2c5c31)C(=O)NC4; Suc = O=C(CCC(=O)[*:2])[*:1]; Dap = NC[C@H](N)C(=O)O; βAla = NCCC(=O)O

Key:
[1] = biological target: T1, Serine/threonine-protein kinase DCLK1 (Homo sapiens) (UniProt O15075); assay: Binding affinity to human DCAMKL1 at 500 nM by cell-based competition binding assay relative to control in presence of DTT
T1 sequence (whole entry): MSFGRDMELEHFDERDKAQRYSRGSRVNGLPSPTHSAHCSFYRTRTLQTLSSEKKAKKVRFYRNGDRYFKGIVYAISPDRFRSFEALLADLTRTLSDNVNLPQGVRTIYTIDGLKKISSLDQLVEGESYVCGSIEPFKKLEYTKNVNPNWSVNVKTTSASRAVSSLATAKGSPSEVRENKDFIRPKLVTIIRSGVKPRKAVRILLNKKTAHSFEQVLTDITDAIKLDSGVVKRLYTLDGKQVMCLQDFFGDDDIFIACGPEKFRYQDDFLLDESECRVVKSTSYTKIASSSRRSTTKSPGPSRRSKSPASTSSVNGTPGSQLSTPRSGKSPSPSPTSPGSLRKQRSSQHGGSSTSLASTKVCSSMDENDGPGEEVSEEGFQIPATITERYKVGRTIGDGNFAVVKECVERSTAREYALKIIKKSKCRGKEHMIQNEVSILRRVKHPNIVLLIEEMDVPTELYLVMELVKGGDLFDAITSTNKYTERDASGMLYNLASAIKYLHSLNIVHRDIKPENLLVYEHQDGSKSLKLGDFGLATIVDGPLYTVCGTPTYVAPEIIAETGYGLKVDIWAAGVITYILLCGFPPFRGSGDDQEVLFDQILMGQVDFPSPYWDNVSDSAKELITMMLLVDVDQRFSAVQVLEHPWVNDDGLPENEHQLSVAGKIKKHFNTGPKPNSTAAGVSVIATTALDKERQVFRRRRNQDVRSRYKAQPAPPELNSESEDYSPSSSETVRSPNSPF
Method in brief: (§1)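 Commercial (Ambit) competitive kinase-binding panel of 90 kinases measured the binding profile. Run under reducing conditions of 7.5 mM DTT. Binding is expressed relative to control.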

[2] = biological target: Casein kinase I isoform gamma-2 (Homo sapiens) (UniProt P78368); assay: Binding affinity to human CSNK1G2 at 500 nM by cell-based competition binding assay relative to control in presence of DTT; method in brief: as §1
Chain of Casein kinase I isoform gamma-2 (Homo sapiens) (P78368 whole entry, looked up, canonical isoform): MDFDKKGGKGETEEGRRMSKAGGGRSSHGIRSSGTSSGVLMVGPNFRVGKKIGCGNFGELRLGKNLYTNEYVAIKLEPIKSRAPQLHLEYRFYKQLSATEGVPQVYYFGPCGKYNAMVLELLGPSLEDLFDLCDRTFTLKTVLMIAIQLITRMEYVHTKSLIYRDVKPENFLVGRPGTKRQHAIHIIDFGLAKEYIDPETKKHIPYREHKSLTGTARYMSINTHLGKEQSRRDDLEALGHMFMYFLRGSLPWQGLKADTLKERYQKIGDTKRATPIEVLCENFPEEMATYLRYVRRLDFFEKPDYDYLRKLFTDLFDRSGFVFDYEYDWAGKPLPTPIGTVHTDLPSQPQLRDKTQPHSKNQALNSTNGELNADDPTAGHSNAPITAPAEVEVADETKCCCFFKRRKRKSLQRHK

[3] = biological target: Proto-oncogene tyrosine-protein kinase Src (Homo sapiens) (UniProt P12931); assay: Binding affinity to human SRC at 500 nM by cell-based competition binding assay relative to control in presence of DTT
Chain of Proto-oncogene tyrosine-protein kinase Src (Homo sapiens) (P12931 2-536 limits assumed): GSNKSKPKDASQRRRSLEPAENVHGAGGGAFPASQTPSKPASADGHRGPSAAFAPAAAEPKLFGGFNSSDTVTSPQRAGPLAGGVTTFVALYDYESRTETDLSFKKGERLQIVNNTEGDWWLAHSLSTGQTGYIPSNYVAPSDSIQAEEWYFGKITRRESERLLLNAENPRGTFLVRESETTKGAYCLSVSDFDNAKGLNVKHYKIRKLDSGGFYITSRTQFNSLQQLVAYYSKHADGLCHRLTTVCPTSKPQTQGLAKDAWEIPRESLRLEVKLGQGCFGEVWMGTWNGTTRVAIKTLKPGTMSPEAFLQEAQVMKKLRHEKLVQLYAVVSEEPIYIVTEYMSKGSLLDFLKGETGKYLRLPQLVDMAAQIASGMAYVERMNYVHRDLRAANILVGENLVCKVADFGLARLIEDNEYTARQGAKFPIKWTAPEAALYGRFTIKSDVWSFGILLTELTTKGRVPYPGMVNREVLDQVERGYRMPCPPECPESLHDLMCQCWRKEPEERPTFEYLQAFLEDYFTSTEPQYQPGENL

[4] = biological target: T2, Serine/threonine-protein kinase PLK4 (Homo sapiens) (UniProt O00444); assay: Binding affinity to human PLK4 at 200 nM by cell-based competition binding assay relative to control in presence of DTT
T2 sequence (whole entry): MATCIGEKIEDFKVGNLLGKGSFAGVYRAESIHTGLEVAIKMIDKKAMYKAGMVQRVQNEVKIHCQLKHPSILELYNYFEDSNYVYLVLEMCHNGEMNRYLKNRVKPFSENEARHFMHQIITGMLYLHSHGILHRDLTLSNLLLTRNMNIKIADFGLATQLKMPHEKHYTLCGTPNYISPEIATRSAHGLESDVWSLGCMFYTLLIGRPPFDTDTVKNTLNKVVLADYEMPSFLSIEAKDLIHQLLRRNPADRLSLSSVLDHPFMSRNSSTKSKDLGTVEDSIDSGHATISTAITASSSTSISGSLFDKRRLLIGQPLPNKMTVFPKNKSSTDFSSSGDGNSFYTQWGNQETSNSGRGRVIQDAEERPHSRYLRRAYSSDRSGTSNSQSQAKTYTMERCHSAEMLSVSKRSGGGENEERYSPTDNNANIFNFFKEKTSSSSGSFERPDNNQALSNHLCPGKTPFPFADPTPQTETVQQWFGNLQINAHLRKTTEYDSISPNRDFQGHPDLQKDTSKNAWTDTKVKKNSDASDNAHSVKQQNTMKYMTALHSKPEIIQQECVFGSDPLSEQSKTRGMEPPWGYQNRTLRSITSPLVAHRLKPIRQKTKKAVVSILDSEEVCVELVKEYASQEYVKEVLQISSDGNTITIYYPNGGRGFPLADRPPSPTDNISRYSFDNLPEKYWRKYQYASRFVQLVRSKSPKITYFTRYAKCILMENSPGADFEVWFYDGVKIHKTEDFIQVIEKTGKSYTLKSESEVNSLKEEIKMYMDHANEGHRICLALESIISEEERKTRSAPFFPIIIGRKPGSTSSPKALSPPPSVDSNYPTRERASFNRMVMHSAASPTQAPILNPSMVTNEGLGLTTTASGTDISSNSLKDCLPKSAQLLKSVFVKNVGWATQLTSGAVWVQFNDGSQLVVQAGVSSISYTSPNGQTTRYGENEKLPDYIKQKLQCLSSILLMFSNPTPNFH

[5] = biological target: Serine/threonine-protein kinase PAK 2 (Homo sapiens) (UniProt Q13177); assay: Binding affinity to human PAK2 at 200 nM by cell-based competition binding assay relative to control in presence of DTT
Chain of Serine/threonine-protein kinase PAK 2 (Homo sapiens) (Q13177 whole entry, canonical isoform): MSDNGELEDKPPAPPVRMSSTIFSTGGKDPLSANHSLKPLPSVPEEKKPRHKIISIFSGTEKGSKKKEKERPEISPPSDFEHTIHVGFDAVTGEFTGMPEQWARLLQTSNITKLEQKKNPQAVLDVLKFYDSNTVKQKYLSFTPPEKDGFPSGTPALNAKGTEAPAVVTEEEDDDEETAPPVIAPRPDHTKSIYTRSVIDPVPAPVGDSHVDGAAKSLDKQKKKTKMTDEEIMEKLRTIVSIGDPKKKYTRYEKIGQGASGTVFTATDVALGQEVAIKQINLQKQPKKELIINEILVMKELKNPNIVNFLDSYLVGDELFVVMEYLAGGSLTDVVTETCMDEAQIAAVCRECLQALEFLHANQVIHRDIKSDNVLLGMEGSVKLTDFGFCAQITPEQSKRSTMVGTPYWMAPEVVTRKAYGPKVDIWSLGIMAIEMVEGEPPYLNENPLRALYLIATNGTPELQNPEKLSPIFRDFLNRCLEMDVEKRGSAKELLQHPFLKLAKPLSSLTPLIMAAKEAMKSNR

[6] = biological target: Phosphatidylinositol 4,5-bisphosphate 3-kinase catalytic subunit gamma isoform (Homo sapiens) (UniProt P48736); assay: Binding affinity to human PIK3Cgamma at 50 nM by cell-based competition binding assay relative to control in presence of DTT
Chain of Phosphatidylinositol 4,5-bisphosphate 3-kinase catalytic subunit gamma isoform (Homo sapiens) (P48736 whole entry, looked up, canonical isoform): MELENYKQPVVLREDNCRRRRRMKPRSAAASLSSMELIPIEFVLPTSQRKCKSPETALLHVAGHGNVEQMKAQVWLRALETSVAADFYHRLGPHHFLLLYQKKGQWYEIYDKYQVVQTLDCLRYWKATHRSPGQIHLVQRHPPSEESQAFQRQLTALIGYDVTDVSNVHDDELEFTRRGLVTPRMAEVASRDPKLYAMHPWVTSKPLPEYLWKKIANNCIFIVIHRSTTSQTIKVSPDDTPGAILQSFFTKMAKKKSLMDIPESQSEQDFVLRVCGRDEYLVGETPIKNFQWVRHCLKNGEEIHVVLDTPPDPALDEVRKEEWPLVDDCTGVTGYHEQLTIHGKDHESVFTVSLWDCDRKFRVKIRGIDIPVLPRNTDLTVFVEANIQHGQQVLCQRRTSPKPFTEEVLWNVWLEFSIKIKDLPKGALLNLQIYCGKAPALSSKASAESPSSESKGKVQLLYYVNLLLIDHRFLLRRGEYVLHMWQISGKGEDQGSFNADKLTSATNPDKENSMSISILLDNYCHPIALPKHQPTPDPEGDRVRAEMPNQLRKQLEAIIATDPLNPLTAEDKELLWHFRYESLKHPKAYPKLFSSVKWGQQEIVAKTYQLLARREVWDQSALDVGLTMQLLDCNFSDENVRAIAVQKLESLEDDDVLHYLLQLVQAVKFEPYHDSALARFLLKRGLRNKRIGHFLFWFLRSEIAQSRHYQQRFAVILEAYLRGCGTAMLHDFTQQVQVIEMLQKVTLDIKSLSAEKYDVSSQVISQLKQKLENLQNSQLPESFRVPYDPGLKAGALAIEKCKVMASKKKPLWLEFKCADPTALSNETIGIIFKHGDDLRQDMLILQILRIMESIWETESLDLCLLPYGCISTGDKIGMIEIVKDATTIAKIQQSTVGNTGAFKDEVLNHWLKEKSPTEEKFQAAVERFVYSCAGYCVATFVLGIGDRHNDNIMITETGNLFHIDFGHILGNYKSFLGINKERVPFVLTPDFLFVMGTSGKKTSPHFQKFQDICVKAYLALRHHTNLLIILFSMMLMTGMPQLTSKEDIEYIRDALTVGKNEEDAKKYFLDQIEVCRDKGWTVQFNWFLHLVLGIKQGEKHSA

[7] = biological target: Cyclin-dependent kinase 2 (Homo sapiens) (UniProt P24941); assay: Binding affinity to human CDK2 at 50 nM by cell-based competition binding assay relative to control in presence of DTT
Method in brief: (§2)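 Kinase binding profiling ran on a commercial (Ambit) competitive binding screen against a panel of 90 kinases. The screen used reducing conditions with 7.5 mM DTT. To withstand the DTT, the bivalent ligand was tested as its amide isostere, with the disulfide replaced. A staurosporine derivative carrying a 3 β-alanine linker was run as the reference compound.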

[8] = tested on: Serine/threonine-protein kinase B-raf (Homo sapiens), P15056 [V600E]; assay: Binding affinity to human BRAF V600E mutant at 50 nM by cell-based competition binding assay relative to control in presence of DTT; method in brief: as §2
Chain of Serine/threonine-protein kinase B-raf (Homo sapiens), P15056 [V600E] (P15056 whole entry V600E): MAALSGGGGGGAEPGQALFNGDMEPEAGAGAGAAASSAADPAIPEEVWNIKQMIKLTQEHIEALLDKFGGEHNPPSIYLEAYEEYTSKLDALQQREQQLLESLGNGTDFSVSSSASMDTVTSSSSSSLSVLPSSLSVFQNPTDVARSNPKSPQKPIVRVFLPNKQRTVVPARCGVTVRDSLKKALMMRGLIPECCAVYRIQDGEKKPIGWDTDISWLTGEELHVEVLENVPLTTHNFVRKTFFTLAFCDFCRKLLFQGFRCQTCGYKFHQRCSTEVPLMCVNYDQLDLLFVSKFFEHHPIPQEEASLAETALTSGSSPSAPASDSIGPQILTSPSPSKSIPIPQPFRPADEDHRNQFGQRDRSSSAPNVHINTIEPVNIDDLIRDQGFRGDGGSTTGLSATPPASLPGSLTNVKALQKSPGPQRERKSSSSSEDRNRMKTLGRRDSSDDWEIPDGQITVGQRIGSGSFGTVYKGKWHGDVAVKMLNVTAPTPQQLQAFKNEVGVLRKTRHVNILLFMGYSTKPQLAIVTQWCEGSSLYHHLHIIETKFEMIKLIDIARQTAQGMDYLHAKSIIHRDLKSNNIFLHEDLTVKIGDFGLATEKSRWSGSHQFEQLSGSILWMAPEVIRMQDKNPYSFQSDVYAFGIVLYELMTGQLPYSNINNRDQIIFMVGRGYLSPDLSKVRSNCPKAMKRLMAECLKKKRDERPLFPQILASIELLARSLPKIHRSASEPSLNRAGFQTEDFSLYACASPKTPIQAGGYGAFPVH

Activity [1]: 100%
Activity [2]: 99%
Activity [3]: 72%
SMILES: CO[C@@H]1[C@H](N(C)C(=O)CCC(=O)NCCC(=O)NCCC(=O)NCCC(N)=O)C[C@H]2O[C@]1(C)n1c3ccccc3c3c4c(c5c6ccccc6n2c5c31)C(=O)NC4

Activity [4]: 4.9%
Activity [5]: 36%
SMILES: CO[C@@H]1[C@H](N(C)C(=O)CCC(=O)NCCC(=O)NCCC(=O)NCCC(=O)NCCC(=O)NCCC(=O)NCCC(=O)NCCC(=O)N[C@H]2CSSC[C@@H](C(=O)NCC(N)=O)NC(=O)CNC(=O)[C@H](Cc3ccccc3)NC(=O)[C@H](C(C)C)NC(=O)[C@H](CCCNC(=N)N)NC(=O)[C@H](Cc3ccccc3)NC(=O)[C@H](C(C)C)NC2=O)C[C@H]2O[C@]1(C)n1c3ccccc3c3c4c(c5c6ccccc6n2c5c31)C(=O)NC4 ({Staurosporine-Suc-βAla-βAla-βAla-βAla-βAla-βAla-βAla}-CVFRVFGCG-NH2; disulfide 1-8)

Activity [6]: 91%
Activity [7]: 100%
Activity [8]: 84%
SMILES: CO[C@@H]1[C@H](N(C)C(=O)CCC(=O)NCCC(=O)NCCC(=O)NCCC(=O)NCCC(=O)NCCC(=O)NCCC(=O)NCCC(=O)N[C@H]2CNC(=O)C[C@@H](C(N)=O)NC(=O)CNC(=O)[C@H](Cc3ccccc3)NC(=O)[C@H](C(C)C)NC(=O)[C@H](CCCNC(=N)N)NC(=O)[C@H](Cc3ccccc3)NC(=O)[C@H](C(C)C)NC2=O)C[C@H]2O[C@]1(C)n1c3ccccc3c3c4c(c5c6ccccc6n2c5c31)C(=O)NC4 ({Staurosporine-Suc-βAla-βAla-βAla-βAla-βAla-βAla-βAla}-[Dap]VFRVFGD-NH2; lactam 1-8)
